HCT116 bCat-KO – beta-catenin-lacking colon tumor cell growth suppression. HCT116 beta-catenin knockout viability, CellTiter-Glo, 60 h; hits give low values. viability, % at 10 µM. hit rate 1.5% among 140,000;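 active = viability at or under a set limit, the compound median less 4 SD, cut at about 6% in these data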;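 note: 0% = Hyamine 1622 control at 20 µM and 100% = untreated cell control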
HUVEC prolif 384 – inhibitors of human endothelial cell proliferation. HUVEC proliferation, CellTiter-Glo luminescence, 72 h; hits give low values. hit rate 1.1% among 86,000. viability, % at 10 µM (by protocol);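 active = viability at or below 30%; inactive = viability above 30%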;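 note: 100% = median luminescence of DMSO-only cell control wells on each plate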
PTK2B oligo ant – Pyk2 (human) oligomerization antagonism; z-score (the deposit names both 25 µM and 10 µM); Q293 cells, Pyk2 FERM NanoBiT luminescence; hits give low values; Q14289; AID 1347419; hit rate 0.83% among 99,000;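 active = Z-score of -3 or lower, scaled per plate to the spread of control and sample wells; inactive = z-score above -3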;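 note: negative z-score means lost luminescence so less FERM oligomerization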
Target sequence (Q14289 whole entry, looked up): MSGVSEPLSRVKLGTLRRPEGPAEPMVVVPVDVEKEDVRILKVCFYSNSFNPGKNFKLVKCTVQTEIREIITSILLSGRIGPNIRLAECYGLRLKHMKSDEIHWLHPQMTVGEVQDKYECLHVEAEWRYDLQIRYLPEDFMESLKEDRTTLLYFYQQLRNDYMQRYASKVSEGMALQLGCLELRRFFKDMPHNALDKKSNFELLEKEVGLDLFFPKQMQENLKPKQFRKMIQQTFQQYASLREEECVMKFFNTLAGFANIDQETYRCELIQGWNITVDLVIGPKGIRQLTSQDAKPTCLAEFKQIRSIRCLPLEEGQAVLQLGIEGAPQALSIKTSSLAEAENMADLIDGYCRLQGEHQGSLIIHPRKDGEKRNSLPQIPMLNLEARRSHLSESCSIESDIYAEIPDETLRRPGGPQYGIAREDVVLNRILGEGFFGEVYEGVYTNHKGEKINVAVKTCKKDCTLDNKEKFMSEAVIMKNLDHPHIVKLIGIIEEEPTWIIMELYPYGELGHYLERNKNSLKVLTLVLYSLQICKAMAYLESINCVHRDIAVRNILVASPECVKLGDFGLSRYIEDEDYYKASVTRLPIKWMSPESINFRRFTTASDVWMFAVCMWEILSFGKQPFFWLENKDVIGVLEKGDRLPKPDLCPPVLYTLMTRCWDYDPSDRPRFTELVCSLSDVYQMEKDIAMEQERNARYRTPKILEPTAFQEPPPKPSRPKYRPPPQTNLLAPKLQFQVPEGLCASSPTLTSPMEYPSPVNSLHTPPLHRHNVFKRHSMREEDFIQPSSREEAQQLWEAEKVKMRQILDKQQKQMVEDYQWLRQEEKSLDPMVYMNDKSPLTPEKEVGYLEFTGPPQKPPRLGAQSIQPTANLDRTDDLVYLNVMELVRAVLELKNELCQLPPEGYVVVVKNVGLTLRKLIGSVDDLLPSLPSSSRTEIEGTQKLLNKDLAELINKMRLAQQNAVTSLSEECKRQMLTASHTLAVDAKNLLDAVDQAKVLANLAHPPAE
Fibroblast inh – blocks proliferation of human lung fibroblasts | hit rate 1.1% among 85,000 | viability, % at 10 µM | LL 47 human lung fibroblast viability, ATP luminescence; hits give low values;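 active = viability at or below 50% in the single dose screen; inactive = viability above 50%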;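 note: compound exposure lasted 72 h before the ATP readout; 100% = median luminescence of untreated cell-only wells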
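Test system: LL 47 human lung fibroblasts; Quantity: 1,150 cells/well; Buffer or medium: IMEM plus 15% FBS; Dosing: tenfold compound dosing solution, DMSO at 0.1%; Timing: overnight cell rest, 72 h compound treatment at 37 °C; Detection: ATP-based CellTiter-Glo luminescent readout; Read-out basis: viability percentage against median untreated-cell control; Controls: cell-only wells, no compound.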
H69AR inhibit – blocks growth of human H69AR lung tumor cells | viability, % at 10 µM | AID 598 | H69AR lung tumor viability, ATP luminescence, 72 h; hits give low values | hit rate 6% among 85,000;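 active = viability at or below 40%; inactive = viability above 40%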;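 note: multidrug resistant small cell line overexpressing MRP-1 efflux transporter; 100% = mean luminescence of untreated control wells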
HCT116 PTEN-null – PTEN-deleted cell growth suppression | HCT116 PTEN-null viability, CellTiter-Glo, 60 h; hits give low values | viability, % at 10 µM | hit rate 1.2% among 140,000;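 active = viability at or below a set limit, 4 SD under the median of all tested compounds, cut at about 3.7% in these data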;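 note: PTEN knockout HCT116 line with beta catenin targeted HCT116 as companion control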
* marks the source's active call; other numbers are inactive results; · = no result shown. This is one part of a sample in which hits are shown more often than they occur.

SMILES	HCT116 bCat-KO	HUVEC prolif 384	PTK2B oligo ant	Fibroblast inh	H69AR inhibit	HCT116 PTEN-null
Cc1cccc(NC(=O)C2CCCN(S(=O)(=O)c3c(C)nn(C)c3C)C2)n1 (stereo not drawn)	78	96	·	85	38*	82
CCOc1ccc(-c2csc(/C(C#N)=C\c3ccc(O)c([N+](=O)[O-])c3)n2)cc1	5.5*	·	-2.9	·	·	5
CC1(C)CC(=O)C2=C(C1)Oc1nc3ccccc3cc1C2C(C#N)C#N (stereo not drawn)	9	50	0.55	17*	1.6*	6
O=C(c1cn(-c2ccccc2)nc1-c1ccncc1)n1nnc2ccccc21	·	67	-0.1	·	8.1*	·
COC(=O)CSc1ccccc1C(=O)OC	124	90	0.16	92	94	103
CN1/C(=C/C(=O)c2cccs2)Sc2ccccc21	65	74	-0.29	90	47	64
CC1(C)Cc2c(c(N3CCOCC3)nc3sc4c(NCc5ccco5)nnnc4c23)CS1	48	87	0.3	84	37*	48
CC(C)(C)NC(=O)c1cnn2c1NC(c1ccc(F)cc1)CC2C(F)(F)F (stereo not drawn)	94	98	0.63	33*	67	99
COc1cc(CNc2nc3ccccc3n2C)cc(OC)c1OC	90	·	·	·	·	100
COc1ccccc1CNC(=O)C1CCN(Cc2nc(-c3cccc(Cl)c3)oc2C)CC1	22	56	3.7	89	40*	24
O=C(Nc1ccccc1)c1sc(N2CCOCC2)nc1-c1ccccc1	93	·	·	·	·	95
CC[C@H](C)[C@H](NC(=O)c1ccc(Cl)cc1)C(=O)OCC(=O)c1ccc2c(c1)NC(=O)CO2	82	5.4*	0.9	21*	2.6*	93
Cc1cccc(NC2=C/C(=N/S(=O)(=O)c3cccs3)c3ccccc3C2=O)c1	79	·	·	·	·	76
C/C(=N/OC(=O)c1ccc(F)cc1)c1ccc(C)cc1	95	·	0.4	·	·	94
CCn1cc(C(=O)OCC(=O)Nc2cc(S(=O)(=O)N(C)C)ccc2C)c(=O)c2ccc(C)nc21	87	·	0.69	·	·	89
N#Cc1c(-n2ccnc2)cccc1-n1ccnc1	96	·	-0.47	·	·	90
Cc1ccc(S(=O)(=O)c2c(C)nn(C(C)(C)C)c2OC(=O)C(C)(C)C)cc1	75	89	-1.1	96	95	96
Cc1ccc(S(=O)(=O)c2c(C)nn(C(C)(C)C)c2OC(=O)c2ccc(Br)o2)cc1	96	13*	-1.2	102	37*	87
CCOc1cc(C(=O)N/N=C/C(Br)=C/c2ccccc2)cc(OCC)c1OCC	14	·	·	·	·	2.3*
CCCCN1C(=O)C(O)(CC(=O)c2ccco2)c2cc(Br)ccc21 (stereo not drawn)	14	65	·	68	21*	15
CC(C)(C)n1cnc2cc(NS(=O)(=O)c3ccccc3)ccc21	86	100	0.24	39*	98	90
CC(C)/C=N/Nc1nc(-c2ccc(Br)cc2)cs1	81	·	·	·	·	86
Cn1c(-c2ccc(CN3CCCCC3)o2)nc2ccccc21	96	88	-0.08	97	75	94
CC(=O)N1C(O)CC(C)N1c1ccccc1 (stereo not drawn)	102	·	·	·	·	95
CCCCNC(=O)CNC(=S)N(CCCN1CCOCC1)Cc1cccs1	98	·	·	·	·	99
SMILES	HCT116 bCat-KO	HUVEC prolif 384	PTK2B oligo ant	Fibroblast inh	H69AR inhibit	HCT116 PTEN-null
O=C(Cn1cnc2sc(-c3ccccc3)cc2c1=O)NCCc1ccccc1	7	39	0.13	69	26*	10
Cc1cc(NC(=O)C2(c3ccccc3)CCCC2)no1	97	102	-0.03	101	91	85
COc1ccc(C(=O)Nc2nc3c(s2)Cc2cc(OC)ccc2-3)cc1	95	91	-0.98	97	85	78
O=C(NC(Cc1ccccc1)c1ccc2c(c1)OCCCO2)c1ccccc1 (stereo not drawn)	97	·	-1.8	·	·	85
COc1ccc2c(c1)OC1(C)CC2C(C(=O)c2ccccc2OC)C(=O)N1 (stereo not drawn)	91	98	·	97	33*	91
FC(F)(F)c1cc(-c2ccco2)nc(-n2cnc3ccccc32)n1	85	82	-0.33	95	25*	73
COc1ccc(NC(=O)c2cc(-c3cc(C)cc(C)c3O)n[nH]2)cc1Cl	10	44	0.89	97	21*	4
N#C[C@H]1[C@H](c2ccccc2)[C@](C#N)(C(=O)c2ccccc2)[C@@H]2C=Cc3ccccc3N21	5.3*	·	·	·	·	3.3*
CC(CC(=O)Nc1nc2ccccc2[nH]1)c1ccccc1 (stereo not drawn)	71	88	-0.94	91	12*	70
O=S(=O)(c1ccccc1)N1CCN(S(=O)(=O)N2CCCCC2)CC1	96	103	-0.83	100	97	100
O=C(c1ccc(Br)cc1)N1CCCC1	87	95	0.58	104	93	88
Cc1cc(NC(=O)CSc2nc3ccccc3c(=O)n2C2CCCC2)no1	9	55	-0.66	53	29*	9
COc1cc(C(Nc2ccccn2)c2ccc3ccc(C)nc3c2O)cc(OC)c1O (stereo not drawn)	2.9*	14*	-1.6	38*	0.3*	2.5*
COc1cccc(C2=CC(c3cc(OC)ccc3OC)n3nnnc3N2)c1 (stereo not drawn)	26	45	-0.89	71	5.4*	28
COc1cc(C2C(C#N)=C(N)Oc3c2c(-c2ccccc2)nn3-c2ccccc2)cc(OC)c1OC (stereo not drawn)	77	·	·	·	·	86
COCCOC(=O)c1[nH]c2c(c1C)C(=O)CC(c1ccc(F)cc1)C2 (stereo not drawn)	28	59	·	86	25*	27
O=C1Nc2ccccc2OC1CC(=O)N1CCN(c2cccc(C(F)(F)F)c2)CC1 (stereo not drawn)	76	96	0.69	99	67	76
O=C(NCc1cccnc1)/C(=C/c1ccc(-c2cccc(Cl)c2)o1)S(=O)(=O)c1ccccc1	1.8*	·	1.8	·	·	1.6*
C=CCNC(=O)c1c(N)n(-c2ccc3c(c2)OCO3)c2nc3ccccc3nc12	65	37	0.36	31*	13*	38
CCOC(=O)c1c(NC(=O)CN2C(=O)NC(C)(c3ccc(OC(F)F)cc3)C2=O)sc(C)c1C (stereo not drawn)	78	·	·	·	·	70
CCCOc1ccc2oc(=O)c3c(c2c1)CCCN3C(=O)CN1CCc2ccccc2C1	42	44	1.4	94	40*	47
Cc1ccc(-n2nc(C)c3c(C)c(CCC(=O)NC(C)c4ccccc4)c(C)nc32)cc1 (stereo not drawn)	42	59	·	73	15*	54
CC1CCCCC12NC(=O)N(CC(=O)NC(=O)Nc1ccc3c(c1)OCCO3)C2=O (stereo not drawn)	101	·	-3.6*	·	·	104
Cn1cc(C(=O)c2ccc(Cl)cc2Cl)cc1C(=O)O	101	·	0.2	·	·	101
N#Cc1cn(CC(=O)N2CCCc3ccccc32)c2ccccc12	87	89	-0.33	91	53	82
CCN1CCN(c2cc(C(C)(C)C)nc3c(-c4ccccc4)c(C)nn23)CC1	13	3.2*	-0.23	9.8*	38*	9
Cc1ccc(Nc2c(N)c(=O)oc3ccccc23)cc1	34	67	-2	72	13*	25

From PubChem
